# An excerpt weighted towards active compounds, which were near 4.6% of everything screened.
# TAAR1 antag: human TAAR1 antagonism | inhibition, % at 3 µM | AID 624466 | Q96RJ0 | CHO RD-HGA16 TAAR1, Fluo-8 calcium fluorescence, antagonist | 1.5% of 360,000 active;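 active means inhibition above a per-plate cutoff, the mean inhibition of test compounds on that plate plus 3 SD, cut at about 49% in these data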;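 further: 0% = DMSO plus EC80 beta-PEA response and 100% = DMSO alone without agonist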
#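 Material: CHO RD-HGA16 cells bearing hTAAR1; compound dosing: one-point dosing, 3 µM nominal final; schedule: dye loading 75 min at 37 °C, then 30 min room temperature; measured by: calcium fluorescence with Fluo-8; control set: vehicle and agonist controls; replication: n of 1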
# TAAR1 agonist: human TAAR1 agonism. activation, % at 3 µM. CHO RD-HGA16 TAAR1, Fluo-8 calcium fluorescence; vehicle wells 0%, saturating PEA agonist 100%. Q96RJ0. AID 624467. 0.99% of 360,000 active;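 active means activation above the mean activation of all test compounds in the run plus 3 SD, cut at about 38% in these data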
#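 System: CHO RD-HGA16 cells carrying human TAAR1 plus Gα16; Incubation: 17-24 h seeding, 75 min 37 °C dye, 30 min RT; Measured by: Fluo-8 fluorescence, 5 s baseline then 140 s kinetic read; Control set: DMSO and PEA EC100; Replication: single well for each compound.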
# OX1R antag-1: blocks the human orexin 1 receptor | O43613 | OX1R-expressing cells, FRET antagonist read-out | 1.8% of 330,000 active | inhibition, % at 6.6 µM; in the data active means inhibition mostly above about 38%, no sharp cut-off; inactive means mostly below about 40%;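 further: 0% = agonist challenge alone and 100% = reference antagonist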
# Target sequence (O43613 whole entry, looked up): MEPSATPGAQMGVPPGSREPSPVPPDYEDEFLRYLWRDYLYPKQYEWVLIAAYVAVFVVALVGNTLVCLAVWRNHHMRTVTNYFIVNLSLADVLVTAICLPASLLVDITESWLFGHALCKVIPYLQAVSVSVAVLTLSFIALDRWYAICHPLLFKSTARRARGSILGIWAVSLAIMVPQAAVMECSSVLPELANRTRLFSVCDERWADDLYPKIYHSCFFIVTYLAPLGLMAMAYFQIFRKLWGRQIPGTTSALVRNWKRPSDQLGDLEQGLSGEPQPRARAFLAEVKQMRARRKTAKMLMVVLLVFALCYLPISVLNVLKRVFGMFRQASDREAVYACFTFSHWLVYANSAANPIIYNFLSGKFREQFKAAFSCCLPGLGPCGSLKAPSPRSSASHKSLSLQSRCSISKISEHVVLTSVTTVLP
# GPR7 antagonist: blocks human GPR7 receptor signaling. inhibition, % at 4.4 µM. P48145. GPR7-expressing cells, fluorescence antagonist assay. 1.1% of 290,000 active. AID 1861; in the data active means inhibition above about 16%, passing the limit was not always enough;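 further: cells stimulated with the agonist NPW; 0% = agonist with vehicle and 100% = vehicle without agonist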
# OX1R antag-2: human HCRTR1 antagonism | O43613 | CHO/OX1R cells, Fluo-8 calcium fluorescence, orexin A | inhibition, % at 5 µM | 0.43% of 330,000 active | AID 434989;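 active means inhibition above its plate's threshold, mean inhibition of all tested compounds on the plate plus 3 SD, cut at about 37% in these data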;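 further: 0% = orexin A challenge wells and 100% = SB-334867-A antagonist wells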
# CHO parental Ca: signal in parental CHO cells, OX1R antagonist counter-screen. parental CHO-K1, ATP-induced calcium, Fluo-8 fluorescence. inhibition, % at 5.6 µM. 0.63% of 330,000 active. AID 463079;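 active means inhibition above that plate's mean sample inhibition plus 3 SD, cut at about 26% in these data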;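 further: 0% = ATP-challenged DMSO wells and 100% = DMSO wells without ATP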
#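 Test system: untransfected parental CHO cell line. Compound: one dose, 5.6 µM nominal. Detection: intracellular calcium via Fluo-8 no-wash fluorescent dye. Measure: % inhibition. Benchmarks: ATP-challenged DMSO wells low, unchallenged DMSO wells high.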
# * hit, by the source's call; / = not tested or not shown.
SMILES,TAAR1 antag,TAAR1 agonist,OX1R antag-1,GPR7 antagonist,OX1R antag-2,CHO parental Ca
CCc1cc(=O)oc2cc(OC(C)C(=O)NCC3CCC(C(=O)O)CC3)c(Cl)cc12 (centres undefined),-12.2,0.4,7.7,-13.0,-4.8,-2.5
COc1ccc(F)cc1C(=O)C1CCCN(Cc2cccn2-c2ccccn2)C1 (centres undefined),8.6,4.5,8.0,19.1*,-18.4,-26.7
Cc1ccc(C(=O)CSc2nc3ccccc3c(=O)[nH]2)cc1C,19.8,2.9,48.4*,-8.8,-8.3,-29.0
O=C(C(Cc1ccccc1)n1cccc1)N1CCCCC1 (centres undefined),-12.3,-2.0,16.3,-3.1,-7.3,-11.0
Cc1cccn2c(=O)c3cc(C(=O)NCC4CCCO4)c(=N)n(Cc4cccnc4)c3nc12 (centres undefined),6.1,5.5,60.0*,5.3,-24.2,-3.3
O=C(CSc1nc2ccc([N+](=O)[O-])cc2[nH]1)c1ccc2ccccc2c1,52.4*,6.5,34.0,-14.3,-19.2,0.7
CCCc1ccc(Oc2c(-c3ccc(O)c(C)c3O)n[nH]c2C)cc1,11.0,7.2,2.8,4.6,22.9,28.7*
CCN1C(=O)[C@H]2[C@@H](c3ccc(C)cc3)N[C@]3(CCCN(Cc4ccc(OC)cc4)C3=O)[C@H]2C1=O,-20.6,-0.1,/,/,/,/
Cc1cc(C)cc(NC(=O)CCNS(=O)(=O)c2cc(Br)cnc2N)c1,12.7,4.1,64.7*,-2.5,-13.2,-16.9
O=[n+]1c2c(n([O-])c3cc(F)c(N4CCCC4)cc31)CCC2,4.1,16.2,67.6*,6.1,7.5,2.7
O=C(c1ccccc1)c1coc2c1C(=O)c1ccccc1C2=O,-26.8,2.1,42.9,-9.1,-20.1,-12.7
CCN(CC)c1ccc(/C=C/c2cccc[n+]2C)c(OC)c1,7.7,9.6,65.4,37.3,25.1,36.3*
Cc1ccccc1-c1ccc2c(c1)[C@@H]1C[C@H](N(C)C(=O)c3ccco3)[C@H]([C@H](C)O)CN1CC2,-9.4,1.3,/,/,/,/
Cc1n[nH]c(=O)c2c(NC(=O)CSc3nn(-c4ccc(F)cc4)c(=S)s3)oc(C)c12,0.7,1.9,33.6,/,-8.8,-2.8
CSc1ccc(S(=O)(=O)N2CCC(C(=O)N3CCc4ccccc4C3)CC2)cc1,2.3,12.4,16.0,3.0,-19.4,-1.3
O=C(O)c1cccc(NC2=C(N3CCOCC3)C(=O)c3ccccc3C2=O)c1,2.6,0.5,23.6,-17.5,11.6,2.8
N#Cc1cc2ccccc2nc1SCc1ccccn1,12.6,33.7,49.1*,15.1,17.9,1.0
COc1ccc(N(CC(=O)NCCSCc2ccco2)S(=O)(=O)c2ccccc2)cc1,19.2,9.6,27.9,3.0,-6.2,-12.0
Cc1ccc(-c2noc(CCC(=O)NCCCN3CCN(c4cccc(Cl)c4)CC3)n2)cc1,29.4,11.8,2.7,19.0*,51.9*,31.9
Nc1ccn([C@@H]2O[C@H](C(=O)N[C@H](CO)c3ccccc3)[C@@H](O)[C@H]2O)c(=O)n1,-9.5,4.2,/,/,/,/
CCCCC1Cc2[nH][nH]c(=O)c2C(c2ccc(F)cc2)O1 (centres undefined),-7.1,1.2,/,/,/,/
CCc1ccc(C(C)NC(=O)Cn2cnc3c(=O)n(C)c(=O)n(C)c32)cc1 (centres undefined),1.0,37.5*,2.5,-5.2,-15.4,-11.4
COc1ccc(CN(C)S(=O)(=O)c2nnc(NC(=O)c3cccc(F)c3)s2)cc1OC,17.2,4.4,43.3*,0.0,-28.0,-0.6
CCOC(=O)C1CCCN(C(=O)c2cnn3c(C(F)F)cc(-c4ccc(C)cc4)nc23)C1 (centres undefined),-11.8,11.5,5.4,19.0*,-51.3,-43.9
Cc1ccccc1-c1cc(C(=O)NCc2cccc(C(F)(F)F)c2)n(CC2CC(c3cccnc3)=NO2)n1 (centres undefined),54.5*,12.7,6.8,/,-7.0,-15.5
SMILES,TAAR1 antag,TAAR1 agonist,OX1R antag-1,GPR7 antagonist,OX1R antag-2,CHO parental Ca
CSCCC(NC(=O)COc1ccccc1)C(=O)N(C)Cc1c(F)cccc1Cl (centres undefined),52.1*,9.6,/,/,/,/
CNC(=O)CSc1nc2[nH]ncc2c(=O)[nH]1,3.7,4.0,9.8,-4.8,-3.4,1.1
O=S(=O)(Nc1ccc2c(c1)OCCO2)c1ccc2oc3ccccc3c2c1,-10.3,8.0,64.5*,-8.7,-4.0,19.6
NNc1nc2c(Cl)ccc(Cl)c2s1,5.5,38.9*,17.9,-1.8,4.2,0.1
Cc1cc(O)c(C(C)C)cc1NC(=O)Cn1nc(C)c2ccccc2c1=O,-16.6,22.5,5.8,-15.7,-23.4,-5.5
Cc1cc(C)n(CCC(=O)N/N=C/c2c(O)ccc3ccccc23)n1,-20.6,13.7,25.9,-10.0,-38.2,-31.2
O=C(c1ccco1)N1CCN(Cc2nc3ccc([N+](=O)[O-])cc3c(=O)n2-c2ccccc2F)CC1,68.7*,18.4,8.6,0.9,-6.5,-9.9
C/C(=N\NC(=O)c1ccccc1F)c1cccc(NC(=O)c2ccccc2)c1,1.9,1.4,10.0,-7.9,-22.2,-12.1
CC(=O)N1c2ccc(S(=O)(=O)NCC3CCC(C(=O)N4CCCC(C)C4)CC3)cc2CC1C (centres undefined),-6.8,2.5,-1.9,-14.3,-37.6,-24.6
NS(=O)(=O)c1ccc(NC(=O)COc2cccc3ccccc23)cc1,-2.2,22.3,8.3,5.3,14.9,2.0
COc1cc(C(C)=O)ccc1OCC(=O)NCc1ccccc1CN1CCCC1,9.2,0.0,/,/,/,/
CC(Oc1ccc(Br)cc1)C(=O)Nc1ccncc1 (centres undefined),21.0,20.7,13.6,2.6,0.2,-0.7
COc1ccc(CN(CCc2ccccc2)Cc2ccccc2)cc1OC,12.1,18.4,60.1*,-5.5,-40.0,-50.1
Cc1ccc(C(=O)N2CCOCC2)cc1S(=O)(=O)N1CCCC1,-17.3,0.9,-1.2,-5.2,-5.7,5.5
CN(C)CCCN1C(=O)c2cccc3c(Br)ccc(c23)C1=O,-16.1,1.6,63.7*,1.6,-26.8,-13.3
N#CCN1C(=S)N=C(Nc2cccc(Cl)c2)C12CCCCC2,-6.4,12.3,42.5,-18.1,-10.7,47.1*
c1coc(CN(Cc2ccco2)c2ncnc3c2oc2ccccc23)c1,/,/,36.7,-12.5,31.1,36.5*
COc1ccc(N2CC(C(=O)Nc3cccc(C)n3)CC2=O)cc1 (centres undefined),-5.6,0.7,12.1,-8.5,-2.5,-3.1
CSc1ccc(/C=C2\CCn3c2nc2cc(C(=O)O)ccc2c3=O)cc1,3.8,1.0,15.2,-12.2,2.9,-2.3
Cc1ccc(C(C)C)cc1S(=O)(=O)Nc1ccncc1,-3.7,0.9,-5.9,12.1,-1.4,0.5
COC(=O)[C@@]12C[C@@H](CC(=O)NCC34CC5CC(CC(C5)C3)C4)C(=O)N(Cc3ccccc3)C1=CCC(C)(C)C2,-33.4,-1.8,/,/,/,/
CCOC(=O)N1CCN(C(=O)CSc2nnc3[nH]c(=O)c(C)c(C)n23)CC1,-22.0,3.6,22.0,/,-4.7,-5.3
O=C(Nc1nnc(-c2ccccc2)s1)c1ccccc1O,-13.8,31.5,23.1,-20.9,-0.6,-3.3
Oc1cc(NCCN2CCOCC2)cc2cccnc12,7.7,9.9,54.5*,/,1.6,-1.3
CC(C)=CC(=O)NCCc1ccccc1,14.3,41.8*,6.3,-10.5,6.6,-16.6
